Assay results collected from several papers.
Compare with care: the assays were run in different laboratories.
Effect on: cell growth or viability

CC(=O)OC1c2c(ccc3ccc(=O)oc23)OC(C)(C)C1OC(=O)C(C)(O)C(C)O (stereo not drawn) — IC50 (WI-38; WST-1): 89.6 µM
O=C(N[C@@H](Cc1ccccc1)C(=O)c1cc(-c2ccccc2)no1)[C@H](Cc1ccccc1)NC(=O)N1CCOCC1 (mixture of isomers) — CC50 (MRC-5 SV2): > 64 µM
COC(=O)c1c(C)ncn1CC(c1cn(C)c2ccccc12)c1cn(C)c2ccccc12 — CC50 (HaCaT; MTS; 24 h): > 20 µM
C/C=C(/C)C(=O)O[C@@H]1[C@H](OC(C)=O)c2c(ccc3ccc(=O)oc23)OC1(C)C — IC50 (WI-38; WST-1): 120 µM
CCOC(=O)C(C(C)=O)=C1Sc2nc3ccc(S(=O)(=O)N4CCCC4)cc3nc2S1 — viability (WI-38; MTT; 25 µM, 24 h): 60.1%
COC(=O)c1c(C)ncn1CC(c1c[nH]c2cc(Br)ccc12)c1c[nH]c2cc(Br)ccc12 — CC50 (HaCaT; MTS; 24 h): > 20 µM
O=c1c(O)c(-c2ccc(O)cc2)oc2cc(O)cc(O)c12 — IC50 (WI-38; WST-1; 48 h): 95.4 µM
O=C(N[C@H](CCc1ccccc1)C(=O)c1cc(Cc2ccccc2)on1)[C@H](Cc1ccccc1)NC(=O)N1CCOCC1 — CC50 (MRC-5 SV2): > 64 µM
CCc1ncn(CC(c2c[nH]c3ccc(C)cc23)c2c[nH]c3ccc(C)cc23)c1C(=O)OC — CC50 (HaCaT; MTS; 24 h): > 20 µM
O=C1CCCCC1=C1Sc2nc3ccc(S(=O)(=O)N4CCCC4)cc3nc2S1 — viability (WI-38; MTT; 3.125 µM, 24 h): 100%
O=c1c(O)c(-c2ccc(O)c(O)c2)oc2cc(O)cc(O)c12 — IC50 (WI-38; WST-1; 48 h): 87.6 µM
CCOC(=O)c1c(C)ncn1CC(c1cn(C)c2ccc([N+](=O)[O-])cc12)c1cn(C)c2ccc([N+](=O)[O-])cc12 — CC50 (HaCaT; MTS; 24 h): > 20 µM
O=C(N[C@@H](Cc1ccccc1)C(=O)c1nc2ccccc2s1)[C@H](Cc1ccccc1)NC(=O)N1CCOCC1 — CC50 (MRC-5 SV2): > 64 µM
CC(=O)O[C@@H]1c2c(ccc3ccc(=O)oc23)OC(C)(C)[C@@H]1OC(=O)C1(C)OC1C (stereo partly drawn) — IC50 (WI-38; WST-1): 99.6 µM
COc1cccc2c1C(=O)c1c(O)c3c(c(O)c1C2=O)C[C@@](O)(C(=O)CO)C[C@@H]3O[C@H]1C[C@H](N)[C@H](O)[C@H](C)O1 — viability (WI-38; MTT; 3.125 µM, 24 h): 64.9%
O=C(N[C@@H](Cc1ccccc1)C(=O)c1cn(-c2ccccc2)nn1)[C@H](Cc1ccccc1)NC(=O)N1CCOCC1 (single isomer, unassigned) — CC50 (MRC-5 SV2): > 64 µM
CC1(C)CC[C@]2(C)CC[C@]3(C)[C@H]4CC=C5[C@@H](CC[C@H](O)C5(C)C)[C@]4(C)CC[C@@]3(C)[C@@H]2C1 — IC50 (WI-38; WST-1): 62.9 µM
C[Si](C)(C)c1cc(C(=O)[C@H](Cc2ccccc2)NC(=O)[C@H](Cc2ccccc2)NC(=O)N2CCOCC2)no1 (single isomer, unassigned) — CC50 (MRC-5 SV2): > 64 µM
N#CC(C(=O)Nc1cccc(C(F)(F)F)c1)=C1Sc2nc3ccc(S(=O)(=O)N4CCCC4)cc3nc2S1 — viability (WI-38; MTT; 25 µM, 24 h): 67.5%
O=C(N[C@@H](Cc1ccccc1)C(=O)c1noc(-c2ccccc2)n1)[C@H](Cc1ccccc1)NC(=O)N1CCOCC1 — CC50 (MRC-5 SV2): > 64 µM
O=c1[nH]cc(F)c(=O)[nH]1 — IC50 (WI-38; WST-1; 48 h): 63.4 µM
